SMILES strings stand for the structures. Active and inactive are the calls of the source.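 Rule for the calls: active = IC50 below 20 µM; inactive = the rest.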

This experiment has as its target Apelin receptor (Homo sapiens) (UniProt P35414). The experiment is described as follows: apelin receptor inhibitor analogs – cell-based, luminescence, set 3, SAR follow-up (AID 488992). The note with it: CHO-K1 AGTRL-1 PathHunter beta-arrestin. In short, it runs like this:
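test system = CHO-K1 APJ beta-arrestin complementation cells | also added = apelin-13, 10 nM final | doses = test compounds as dose-response series | timing = overnight cell seeding, 90 min compound-agonist exposure at 25 °C | detection = luminescence from beta-gal complementation, read 60 min after detection reagent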

Sequence of Apelin receptor (Homo sapiens) (P35414 whole entry, looked up): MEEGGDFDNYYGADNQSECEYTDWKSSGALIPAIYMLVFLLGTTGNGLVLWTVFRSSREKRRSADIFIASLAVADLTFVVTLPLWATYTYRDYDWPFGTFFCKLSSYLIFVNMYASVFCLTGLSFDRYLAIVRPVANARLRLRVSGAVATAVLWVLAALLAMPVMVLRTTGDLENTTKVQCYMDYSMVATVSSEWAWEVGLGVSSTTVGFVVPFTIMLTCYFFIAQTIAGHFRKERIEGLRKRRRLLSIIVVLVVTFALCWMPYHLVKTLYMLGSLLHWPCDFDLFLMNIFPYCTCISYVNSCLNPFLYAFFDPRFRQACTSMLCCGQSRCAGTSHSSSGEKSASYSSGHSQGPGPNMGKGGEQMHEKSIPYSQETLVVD

On to `Cc1ccnc(SCc2cc(=O)c(OC(=O)C(C)C)co2)n1`, for which the IC50 is > 79 µM (inactive).

On to `COc1cc(CSc2nc(C)cc(C)n2)ccc1OC(=O)c1ccc([N+](=O)[O-])cc1`, for which the IC50 is > 79 µM (inactive).

Take `COc1cc(CSc2nc(C)cc(C)n2)ccc1OC(=O)c1cccnc1`: the IC50 was > 79 µM (inactive).

As for `COc1cc(CSc2nc(C)cc(C)n2)ccc1OC(=O)c1ccccc1`, the IC50 is > 79 µM (inactive).

Turning to `Cc1ccnc(SCc2cc(=O)c(OCc3ccc(Cl)c([N+](=O)[O-])c3)co2)n1`, the IC50 is > 79 µM (inactive).

For `O=C(Nc1ccc(CSc2ncccn2)cc1)c1ccccc1`, the IC50 is > 79 µM (inactive).

With `CC(=O)Oc1coc(CSc2nccc(C)n2)cc1=O`, the IC50 was > 79 µM (inactive).

In the case of `Cc1ccnc(SCc2cc(=O)c(OC(=O)C(C)(C)C)co2)n1`, the IC50 is > 79 µM (inactive).

For the compound `Cc1ccnc(SCc2cc(=O)c(OC(=O)c3ccno3)co2)n1`, the IC50 was > 79 µM (inactive).

With `Cc1ccnc(SCc2cc(=O)c(OC(=O)c3ccc([N+](=O)[O-])o3)co2)n1`, the IC50 is > 79 µM (inactive).
